Measurements: ChEMBL document CHEMBL1926675, “Thio- and aminocaffeine analogues as inhibitors of human monoamine oxidase” (Bioorg Med Chem, 2011)

molecular target: T1, Amine oxidase [flavin-containing] B (Homo sapiens, UniProt P27338); assay: Competitive inhibition of human recombinant MAOB using kynuramine as substrate at 0.04 to 0.16 uM by Lineweaver burk plot analysis; settings: not given
T1 sequence (P27338 whole entry): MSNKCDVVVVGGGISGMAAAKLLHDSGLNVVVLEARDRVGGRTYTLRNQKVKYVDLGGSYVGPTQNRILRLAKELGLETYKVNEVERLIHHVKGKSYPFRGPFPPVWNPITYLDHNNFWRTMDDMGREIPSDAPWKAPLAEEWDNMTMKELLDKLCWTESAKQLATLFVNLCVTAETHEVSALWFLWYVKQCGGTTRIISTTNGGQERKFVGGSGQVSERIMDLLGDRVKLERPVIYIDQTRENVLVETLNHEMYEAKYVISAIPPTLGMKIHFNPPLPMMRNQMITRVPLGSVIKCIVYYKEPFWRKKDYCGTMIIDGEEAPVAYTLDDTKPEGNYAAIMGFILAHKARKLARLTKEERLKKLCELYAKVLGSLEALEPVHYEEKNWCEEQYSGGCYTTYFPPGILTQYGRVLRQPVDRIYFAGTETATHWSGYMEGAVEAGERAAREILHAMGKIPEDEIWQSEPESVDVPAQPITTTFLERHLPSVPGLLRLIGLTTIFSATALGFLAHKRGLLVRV
Procedure, shortened: (§1)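 Insect-cell microsomal recombinant human MAO-A or -B, 0.015 mg/mL, in potassium phosphate buffer (100 mM, pH 7.4, isotonic with KCl). Initial rates were measured with four kynuramine concentrations (15–90 µM), without inhibitor and with three inhibitor levels (MAO-A 1.31–5.22 µM; MAO-B 0.04–0.16 µM). Lineweaver–Burk plots were fitted by linear regression.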

`Cn1c(=O)c2c(nc(SCc3ccc(Br)cc3)n2C)n(C)c1=O` was tested, and the “inhibition (INH)” value was “Active”.

species on record: Homo sapiens; assay: Selectivity ratio, ratio of IC50 for human recombinant MAOA to IC50 for human recombinant MAOB; settings: not given
Procedure, shortened: (§2)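 Enzyme: insect-cell microsomal recombinant human MAO-A or -B (0.0075 mg/mL) in 100 mM potassium phosphate, pH 7.4, isotonic with KCl. Kynuramine 45 µM (MAO-A) or 30 µM (MAO-B), inhibitor 0–100 µM, 37 °C, 20 min. Reaction stopped with 2 N NaOH. 4-Hydroxyquinoline fluorescence read at ex 310/em 400 nm against a calibration curve. IC50 taken from one-site fits of six concentrations, in triplicate. Selectivity = IC50(MAO-A)/IC50(MAO-B).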

Going from `Cn1c(=O)c2c(nc(NCCc3ccccc3)n2C)n(C)c1=O` to `Cn1c(=O)c2c(nc(NCCc3cccc(Cl)c3)n2C)n(C)c1=O`, the Ratio IC50 falls from 2.6 to 0.2.

Going from `Cn1c(=O)c2c(nc(SCc3ccc(F)cc3)n2C)n(C)c1=O` to `Cn1c(=O)c2c(nc(SCc3ccc(Br)cc3)n2C)n(C)c1=O`, the Ratio IC50 rises from 13.8 to 15.7.

First: Cn1c(=O)c2c(nc(SCc3ccccc3)n2C)n(C)c1=O
Second: Cn1c(=O)c2c(nc(SCCOc3ccccc3)n2C)n(C)c1=O
The Ratio IC50 of the first is lower: 4.4 for the first, 46.7 for the second.

First: CN(CCc1ccccc1)c1nc2c(c(=O)n(C)c(=O)n2C)n1C
Second: Cn1c(=O)c2c(nc(Sc3ccc4ccccc4c3)n2C)n(C)c1=O
The Ratio IC50 of the first is higher: 6.4 for the first, 1 for the second.

Compared with `CC(C)CCSc1nc2c(c(=O)n(C)c(=O)n2C)n1C`, `Cn1c(=O)c2c(nc(SC3CCCC3)n2C)n(C)c1=O` is lower in Ratio IC50: 5.8 for the first, 0.4 for the second.

`Cn1c(=O)c2c(nc(SC3CCCCC3)n2C)n(C)c1=O` was tested, and the Ratio IC50 was 1.9.

molecular target: T2, Amine oxidase [flavin-containing] A (Homo sapiens, UniProt P21397); assay: Inhibition of human recombinant MAOA using kynuramine as substrate by fluorescence assay; settings: not given; procedure, shortened: as §2
T2 sequence (P21397 whole entry): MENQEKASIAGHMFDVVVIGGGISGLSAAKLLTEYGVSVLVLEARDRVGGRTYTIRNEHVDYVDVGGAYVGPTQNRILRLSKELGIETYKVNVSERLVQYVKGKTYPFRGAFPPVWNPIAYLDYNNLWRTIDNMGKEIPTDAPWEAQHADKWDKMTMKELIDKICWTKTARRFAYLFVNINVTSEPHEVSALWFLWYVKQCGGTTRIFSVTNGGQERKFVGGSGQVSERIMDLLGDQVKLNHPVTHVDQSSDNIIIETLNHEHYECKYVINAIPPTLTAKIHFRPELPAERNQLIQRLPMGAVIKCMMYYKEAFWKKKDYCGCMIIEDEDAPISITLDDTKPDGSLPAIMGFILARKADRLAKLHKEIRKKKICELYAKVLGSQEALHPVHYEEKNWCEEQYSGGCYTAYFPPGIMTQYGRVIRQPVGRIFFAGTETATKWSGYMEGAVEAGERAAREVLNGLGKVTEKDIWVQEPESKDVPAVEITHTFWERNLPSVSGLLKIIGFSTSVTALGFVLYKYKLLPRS

Going from `Cn1c(=O)c2c(nc(NCCc3ccccc3)n2C)n(C)c1=O` to `Cn1c(=O)c2c(nc(NCCc3cccc(Cl)c3)n2C)n(C)c1=O`, the IC50 falls from 45.2 µM to 5.78 µM (7.8-fold). The second is the more potent here.

First: Cn1c(=O)c2c(nc(SCc3ccc(F)cc3)n2C)n(C)c1=O
Second: Cn1c(=O)c2c(nc(SCc3ccc(Br)cc3)n2C)n(C)c1=O
The IC50 of the first is 1.8-fold higher: 4.8 µM for the first, 2.62 µM for the second.

Going from `Cn1c(=O)c2c(nc(SCc3ccccc3)n2C)n(C)c1=O` to `Cn1c(=O)c2c(nc(SCCOc3ccccc3)n2C)n(C)c1=O`, the IC50 rises from 8.22 µM to 15.5 µM (1.9-fold). The first is the more potent here.

First: CN(CCc1ccccc1)c1nc2c(c(=O)n(C)c(=O)n2C)n1C
Second: Cn1c(=O)c2c(nc(Sc3ccc4ccccc4c3)n2C)n(C)c1=O
The IC50 of the first is 30-fold higher: 107 µM for the first, 3.6 µM for the second.

Compared with `CC(C)CCSc1nc2c(c(=O)n(C)c(=O)n2C)n1C`, `Cn1c(=O)c2c(nc(SC3CCCC3)n2C)n(C)c1=O` is 1.6-fold lower in IC50: 15.2 µM for the first, 9.4 µM for the second.

`Cn1c(=O)c2c(nc(SC3CCCCC3)n2C)n(C)c1=O` gave an IC50 of 24.4 µM.

molecular target: T2, Amine oxidase [flavin-containing] A; assay: Competitive inhibition of human recombinant MAOA using kynuramine as substrate at 1.31 to 5.22 uM by Lineweaver burk plot analysis; settings: not given; procedure, shortened: as §1

With `Cn1c(=O)c2c(nc(SCc3ccc(Br)cc3)n2C)n(C)c1=O` the “inhibition (INH)” value was “Active”.

molecular target: T2, Amine oxidase [flavin-containing] A; assay: Time dependent inhibition of human recombinant MAOA using kynuramine as substrate at 11.56 uM by fluorescence assay; settings: not given
Procedure, shortened: (§3)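 Recombinant human MAO-A or -B (0.015–0.03 mg/mL) was preheated at 37 °C for 60 min in total and preincubated with inhibitor at about 2× its IC50 for 0, 15, 30 or 60 min in pH 7.4 potassium phosphate. Mixtures were diluted 2-fold with kynuramine (45 µM MAO-A, 30 µM MAO-B) and incubated 15 min at 37 °C. Residual 4-hydroxyquinoline formation was read by fluorescence.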

In the case of `Cn1c(=O)c2c(nc(NCCc3cccc(Cl)c3)n2C)n(C)c1=O`, the TDI is reported as “Not Active”.

molecular target: T2, Amine oxidase [flavin-containing] A; assay: Time dependent inhibition of human recombinant MAOA using kynuramine as substrate at 5.22 uM by fluorescence assay; settings: not given; procedure, shortened: as §3

`Cn1c(=O)c2c(nc(SCc3ccc(Br)cc3)n2C)n(C)c1=O` was tested, and the TDI was “Not Active”.

molecular target: T2, Amine oxidase [flavin-containing] A; assay: Inhibition of human recombinant MAOA using kynuramine as substrate at 5.22 uM after 60 mins by fluorescence assay; settings: 1 h; procedure, shortened: as §3

With `Cn1c(=O)c2c(nc(SCc3ccc(Br)cc3)n2C)n(C)c1=O` the “inhibition (INH)” value was “Not Active”.

molecular target: T2, Amine oxidase [flavin-containing] A; assay: Reversible Inhibition of human recombinant MAOA using kynuramine as substrate at 2 times IC50 up to 60 mins; settings: 1 h; procedure, shortened: as §3

For `Cn1c(=O)c2c(nc(SCc3ccc(Br)cc3)n2C)n(C)c1=O`, the “inhibition (INH)” value was “Active”.
In the case of `Cn1c(=O)c2c(nc(NCCc3cccc(Cl)c3)n2C)n(C)c1=O`, the “inhibition (INH)” value is reported as “Active”.

molecular target: T1, Amine oxidase [flavin-containing] B; assay: Time dependent inhibition of human recombinant MAOB using kynuramine as substrate at 0.32 uM by fluorescence assay; settings: not given; procedure, shortened: as §3

In the case of `Cn1c(=O)c2c(nc(SCc3ccc(Br)cc3)n2C)n(C)c1=O`, the TDI is reported as “Not Active”.

molecular target: T1, Amine oxidase [flavin-containing] B; assay: Reversible Inhibition of human recombinant MAOB using kynuramine as substrate at 2 times IC50 up to 60 mins; settings: 1 h; procedure, shortened: as §3

With `Cn1c(=O)c2c(nc(SCc3ccc(Br)cc3)n2C)n(C)c1=O` the “inhibition (INH)” value was “Active”.

molecular target: T1, Amine oxidase [flavin-containing] B; assay: Inhibition of human recombinant MAOB using kynuramine as substrate by fluorescence assay; settings: not given; procedure, shortened: as §2

`Cn1c(=O)c2c(nc(NCCc3ccccc3)n2C)n(C)c1=O` and `Cn1c(=O)c2c(nc(NCCc3cccc(Cl)c3)n2C)n(C)c1=O` are within 1.5-fold of each other in IC50: 17.6 µM for the first, 24.4 µM for the second.

Compared with `Cn1c(=O)c2c(nc(SCc3ccc(F)cc3)n2C)n(C)c1=O`, `Cn1c(=O)c2c(nc(SCc3ccc(Br)cc3)n2C)n(C)c1=O` is 2.1-fold lower in IC50: 0.348 µM for the first, 0.167 µM for the second. The second is the more potent here.

First: Cn1c(=O)c2c(nc(SCc3ccccc3)n2C)n(C)c1=O
Second: Cn1c(=O)c2c(nc(SCCOc3ccccc3)n2C)n(C)c1=O
The IC50 of the first is 5.6-fold higher: 1.86 µM for the first, 0.332 µM for the second.

Compared with `CN(CCc1ccccc1)c1nc2c(c(=O)n(C)c(=O)n2C)n1C`, `Cn1c(=O)c2c(nc(Sc3ccc4ccccc4c3)n2C)n(C)c1=O` is 4.7-fold lower in IC50: 16.8 µM for the first, 3.6 µM for the second. The second is the more potent here.

Compared with `CC(C)CCSc1nc2c(c(=O)n(C)c(=O)n2C)n1C`, `Cn1c(=O)c2c(nc(SC3CCCC3)n2C)n(C)c1=O` is 8-fold higher in IC50: 2.62 µM for the first, 20.9 µM for the second. The first is the more potent here.

Compound `Cn1c(=O)c2c(nc(SC3CCCCC3)n2C)n(C)c1=O` has an IC50 of 13.1 µM.

molecular target: T1, Amine oxidase [flavin-containing] B; assay: Inhibition of human recombinant MAOB using kynuramine as substrate at 0.32 uM after 60 mins by fluorescence assay; settings: 1 h; procedure, shortened: as §3

For `Cn1c(=O)c2c(nc(SCc3ccc(Br)cc3)n2C)n(C)c1=O`, the “inhibition (INH)” value was “Not Active”.

molecular target: T2, Amine oxidase [flavin-containing] A; assay: Inhibition of human recombinant MAOA using kynuramine as substrate at 11.56 uM after 60 mins by fluorescence assay; settings: 1 h; procedure, shortened: as §3

With `Cn1c(=O)c2c(nc(NCCc3cccc(Cl)c3)n2C)n(C)c1=O` the “inhibition (INH)” value was “Not Active”.
